# Source: article PMC6476629 (Bioorganic & medicinal chemistry, 2019)
# Read-outs that look alike come from different tables or passages of the source.
# Assays:
# Assay type in all cases: binding, HIV-1
# [1] = system: 5'-32P labeled RRE SL-IIB; experiment: RNase footprinting; details: branched peptide 0-20 μM, concentration-dependent, upper stem region
# In short: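 RRE SL-IIB dephosphorylated, then 5′-end labeled with [γ-32P]ATP and T4 polynucleotide kinase. Labeled RNA (10 nM) plus unlabeled SL-IIB (200 nM) refolded (95 °C 3 min, snap-cooled on ice). Incubated with peptide on ice 4 h in 10 mM Tris pH 7, 100 mM KCl, 10 mM MgCl2. RNase V1 0.002 Units, 10 min on ice; quenched. Run on 12% PAGE/7.5 M urea beside an alkaline hydrolysis ladder. Read by autoradiography.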
# [2] = system: 234 nt NL4-3 RRE RNA; experiment: SHAPE-MaP footprinting; details: cutoff +/- 0.3
# [3] = molecular target: 2-AP-labeled RRE SL-IIB RNA; details: for Kd: at least duplicate, ± SD
# In short: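 2-AP-labelled RRE SL-IIB RNA (0.1 μM, refolded at 95 °C for 3 min and snap-cooled) with 10-fold excess unlabelled competitor (loop/bulge-deleted RRE RNA, RRE SL-IIB DNA or TAR RNA). Branched peptide titrated 0-20 μM in phosphate buffer (10 mM KPi, 100 mM KCl, 1 mM MgCl2, 20 mM NaCl, pH 7.0). Excitation 310 nm; fluorescence decrease at 372 nm. Kd from Hill-equation fit; at least duplicate, SD.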
substance,measurement,setting,value
(DLL)2KLGBY [4B3],protection from RNase V1 cleavage,[1],"reduced cleavage at G53, C54, and C65"
same,change in 1M7 reactivity,[2]; 1:1 RNA:BP ratio,decreased reactivity was observed at nt 28
same,change in 1M7 reactivity,"[2]; in the presence of 4B3, ratio not stated","nt 46, which forms non-canonical base pairing upon Rev,[12] exhibited increased reactivity"
same,Kd,[3]; RRE IIB in the presence of 10× RRE DNA,1480 ± 30 nM
same,Kd,[3]; RRE IIB in the presence of 10× TAR RNA,3520 ± 520 nM
same,loss of binding affinity,[3]; in the presence of No Bulge RRE RNA competitor,~3 fold
same,loss of binding affinity,[3]; in the presence of RRE DNA competitor,~3 fold
same,increase of Kd against RRE IIB,[3]; in the presence of TAR RNA competitor,approximately 10 fold
